According to ChEMBL document CHEMBL1629507, “Small molecule inhibitors of hantavirus infection” (Bioorg Med Chem Lett, 2010):
The source made the active and inactive calls. No cut-off for these calls is given here. Where a SMILES comes first, the peptide text is derived from it. Bridges are numbered along the chain shown (N, C = ends).

Assays:
Format in all cases: cell-based
[1] = target: T1, Integrin alpha-V/beta-3 (Homo sapiens) (UniProt P05106+P06756); experiment: Inhibition of human alphaVbeta3 receptor expressed in african green monkey Vero E6 cells assessed as inhibition of SNV infection in cells at 1 uM by immunofluorescent assay
In short: (§1)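 Vero E6 cells (10^4/well, duplicate wells) were grown 24 h at 37 °C in MEM with 2.5% FBS. They were pretreated 1 h at 37 °C with small molecules (1 µM) or cyclic peptides (2 mM, in PBS pH 7.4). SNV strain SN77734 (500–1,000 FFU/ml) was then added for 1 h, then washed out. After 24–36 h, cells were fixed and stained with anti-SNV N plus FITC antibody, and foci counted. % inhibition is relative to untreated cells, normalized to ReoPro 80 µg/ml set as 80%; at least 4 replicates.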

[2] = target: T1, Integrin alpha-V/beta-3 (Homo sapiens); experiment: Inhibition of human alphaVbeta3 receptor expressed in african green monkey Vero E6 cells assessed as inhibition of SNV infection in cells by immunofluorescent assay
In short: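 SNV infection of Vero E6 cells in a dose-response format. Cells were pretreated 1 h at 37 °C with compound across a concentration range, then exposed to virus for 1 h, washed, and cultured 24–36 h. Infected foci were counted by anti-N immunofluorescence. Inhibition was taken relative to untreated cells and normalized to ReoPro. EC50 derived from curves; points are the mean and standard error of N = 4.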

[3] = target: T1, Integrin alpha-V/beta-3 (Homo sapiens); experiment: Inhibition of human […] alphaVbeta3 expressed in african green monkey Vero E6 cells assessed as inhibition of Andes CHI-7913 viral entry at 10 uM
[4] = target: T1, Integrin alpha-V/beta-3 (Homo sapiens); experiment: Inhibition of human […] alphaVbeta3 expressed in african green monkey Vero E6 cells assessed as inhibition of Andes CHI-7913 viral entry at 1 mM
[5] = target: T1, Integrin alpha-V/beta-3 (Homo sapiens); experiment: Inhibition of human […] alphaVbeta3 expressed in african green monkey Vero E6 cells assessed as inhibition of Hantaan 76/118 viral entry at 10 uM
[6] = target: T1, Integrin alpha-V/beta-3 (Homo sapiens); experiment: Inhibition of human […] alphaVbeta3 expressed in african green monkey Vero E6 cells assessed as inhibition of Hantaan 76/118 viral entry at 1 mM
[7] = target: T1, Integrin alpha-V/beta-3 (Homo sapiens); experiment: Inhibition of human […] alphaVbeta3 expressed in african green monkey Vero E6 cells assessed as inhibition of SNV SN77734 entry at 10 uM
[8] = target: T1, Integrin alpha-V/beta-3 (Homo sapiens); experiment: Inhibition of human […] alphaVbeta3 expressed in african green monkey Vero E6 cells assessed as inhibition of SNV SN77734 entry at 1 mM
[9] = target: T2, Integrin alpha-V/beta-1 (Homo sapiens) (UniProt P05556+P06756); experiment: Inhibition of human […] alphaVbeta1 expressed in african green monkey Vero E6 cells assessed as inhibition of PHV-1 entry at 10 uM
[10] = target: T2, Integrin alpha-V/beta-1 (Homo sapiens); experiment: Inhibition of human […] alphaVbeta1 expressed in african green monkey Vero E6 cells assessed as inhibition of PHV-1 entry at 1 mM
[11] = target: T1, Integrin alpha-V/beta-3 (Homo sapiens); experiment: Inhibition of human alphaVbeta3 receptor expressed in african green monkey Vero E6 cells assessed as inhibition of SNV infection in cells at 2 mM by immunofluorescent assay; in short: as §1

## O=C(NCc1ccc2c(c1)OCO2)C(Cc1ccccc1)NS(=O)(=O)c1cccc2cccnc12 (racemic)
[1]
  inhibition: 46.5%
[2]
  inhibition: Dose-dependent effect
[3]
  inhibition: Active
[4]
  inhibition: Active
[5]
  inhibition: Active
[6]
  inhibition: Active
[7]
  inhibition: Active
[8]
  inhibition: Active
[9]
  inhibition: Active
[10]
  inhibition: Active

## O=c1c(/C=N/Cc2ccco2)c(CSc2ccc(Cl)cc2)[nH]n1-c1nc2ccccc2s1
[1]
  inhibition: 29%
[2]
  inhibition: Dose-dependent effect
[3]
  inhibition: Active
[4]
  inhibition: Active
[5]
  inhibition: Active
[6]
  inhibition: Active
[7]
  inhibition: Active
[8]
  inhibition: Active
[9]
  inhibition: Active
[10]
  inhibition: Active

## O=C(NCc1cccs1)C(Cc1ccccc1)NS(=O)(=O)c1ccc2nsnc2c1 (racemic)
[1]
  inhibition: 29%
[2]
  inhibition: Dose-dependent effect
[3]
  inhibition: Active
[4]
  inhibition: Active
[5]
  inhibition: Active
[6]
  inhibition: Active
[7]
  inhibition: Active
[8]
  inhibition: Active
[9]
  inhibition: Active
[10]
  inhibition: Active

## CC(C)C[C@@H]1NC(=O)[C@H](CCC(N)=O)NC(=O)[C@H]([C@@H](C)O)NC(=O)[C@H](CCCCN)NC(=O)[C@H](C(C)C)NC(=O)[C@H](Cc2ccccc2)NC(=O)[C@@H]2CCCN2C(=O)[C@@H](N)CSSC[C@@H](C(=O)O)NC1=O (H-CPFVKTQLC-OH; disulfide 1-9)
[11]
  inhibition: 54.6%

## O=C(NCCc1ccccc1)C(Cc1ccccc1)NS(=O)(=O)c1cccc2nsnc12 (stereo not given)
[1]
  inhibition: 0%

## COc1ccccc1CNC(=O)C1CCCN(c2ncnc3onc(-c4ccc(F)cc4)c23)C1 (stereo not given)
[1]
  inhibition: 16%

## O=C(NCCc1ccc(Cl)cc1)C1CCCN(c2ncnc3onc(-c4ccc(F)cc4)c23)C1 (stereo not given)
[1]
  inhibition: 14.5%

## O=C(N/N=C/c1ccc(Br)s1)c1cc(-c2ccccc2)nc2ccccc12
[1]
  inhibition: 5%

## CCCCN(CC)CCCNC(=O)C1CCCN(c2ncnc3onc(C)c23)C1 (stereo not given)
[1]
  inhibition: 3.1%

## Cc1ccc(Cl)cc1NC(=O)C(Cc1ccccc1)NS(=O)(=O)c1cccc2cccnc12 (stereo not given)
[1]
  inhibition: 14%

## O=C(NCC1CCCO1)C(Cc1ccccc1)NS(=O)(=O)c1cccc2nsnc12 (stereo not given)
[1]
  inhibition: 2%

## O=C(NCc1cccc(Cl)c1)C1CCCN(c2ncnc3onc(-c4ccc(F)cc4)c23)C1 (stereo not given)
[1]
  inhibition: 6%

## Cc1cccc(C)c1NC(=S)N/N=C\c1cn(C)c2ccc(S(=O)(=O)N3CCOCC3)cc12
[1]
  inhibition: 0%

## O=C(C(Cc1ccccc1)NS(=O)(=O)c1ccc2nsnc2c1)N1CCC2(CC1)OCCO2 (stereo not given)
[1]
  inhibition: 6%

## CCC(Sc1nc2ccsc2c(=O)n1Cc1ccc2c(c1)OCO2)C(=O)NCc1ccco1 (stereo not given)
[1]
  inhibition: 41%

## Cc1ccc(Cl)cc1NC(=O)C(Cc1ccccc1)NS(=O)(=O)c1cccc2nsnc12 (stereo not given)
[1]
  inhibition: 3.2%

## CCOC(=O)N1CCN(C(=O)C(Cc2ccccc2)NS(=O)(=O)c2ccc3nsnc3c2)CC1 (stereo not given)
[1]
  inhibition: 4%

## O=C(NC(Cc1c[nH]c2ccccc12)C(=O)OCC(=O)c1ccc(Cl)cc1)Oc1ccccc1 (stereo not given)
[1]
  inhibition: 29%

## CC(C)[C@@H]1NC(=O)[C@H](Cc2ccccc2)NC(=O)[C@H]2CCCN2C(=O)[C@@H](N)CSSC[C@@H](C(=O)O)NC1=O
[11]
  inhibition: 53%
[3]
  inhibition: Active
[4]
  inhibition: Active
[5]
  inhibition: Active
[6]
  inhibition: Active
[7]
  inhibition: Active
[8]
  inhibition: Active
[9]
  inhibition: Active
[10]
  inhibition: Active

## O=C(Nc1ccccc1Cl)C(Cc1ccccc1)NS(=O)(=O)c1cccc2nsnc12 (stereo not given)
[1]
  inhibition: 10%

## O=C(O)CCCCCNC(=O)/C(=C/c1ccccc1)NC(=O)c1ccco1
[1]
  inhibition: 0%

## N#Cc1ccccc1OCC(=O)N/N=C/c1cc(Br)ccc1OC(=O)c1ccccc1
[1]
  inhibition: 15%

## O=C(CSc1nc2ccsc2c(=O)n1-c1ccc(Cl)cc1)NCCc1ccc(Cl)cc1
[1]
  inhibition: 11.4%

## COc1ccc(/C=C(\NC(=O)c2ccccc2)C(=O)NCCCCCC(=O)O)cc1
[1]
  inhibition: 8%

## COc1ccc(CCNC(=O)CN(CCc2ccccc2)S(=O)(=O)c2ccccc2)cc1OC
[1]
  inhibition: 15.2%

## O=C(NCc1ccco1)C(Cc1ccccc1)NS(=O)(=O)c1ccc2nsnc2c1 (stereo not given)
[1]
  inhibition: 21%

## COc1ccc(Cl)cc1NC(=O)C(Cc1ccccc1)NS(=O)(=O)c1cccc2cccnc12 (stereo not given)
[1]
  inhibition: 8%

## COc1ccc(S(=O)(=O)NC(CC(=O)NCc2ccc3c(c2)OCO3)c2ccco2)cc1 (stereo not given)
[1]
  inhibition: 0%

## CCOC(=O)N1CCC(NC(=O)C(Cc2ccccc2)NS(=O)(=O)c2cccc3nsnc23)CC1 (stereo not given)
[1]
  inhibition: 0%

## Cc1cccc(OCC(=O)N/N=C/c2ccc(OC(=O)/C=C/c3ccco3)cc2)c1
[1]
  inhibition: 8%
